Screens as filed in PubChem.
Most compounds without a hit are left out; they make up all but 2% or so of the library.
MC4R antag cAMP: MC4R antagonists of cAMP signaling, primary screen, cell-based, TR-FRET, antagonist arm of biased-ligand search; inhibition, % at 6.5 µM; Melanocortin receptor 4 (Homo sapiens), P32245; AID 540295, 2011; MC4R-expressing cells, MTII-stimulated cAMP, LANCE TR-FRET; actives 0.48% (n = 360,000);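 active = inhibition above its plate's cutoff, the mean of tested wells on that plate plus 3 SD, cut at about 29% in these data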
Target sequence (P32245 whole entry, looked up): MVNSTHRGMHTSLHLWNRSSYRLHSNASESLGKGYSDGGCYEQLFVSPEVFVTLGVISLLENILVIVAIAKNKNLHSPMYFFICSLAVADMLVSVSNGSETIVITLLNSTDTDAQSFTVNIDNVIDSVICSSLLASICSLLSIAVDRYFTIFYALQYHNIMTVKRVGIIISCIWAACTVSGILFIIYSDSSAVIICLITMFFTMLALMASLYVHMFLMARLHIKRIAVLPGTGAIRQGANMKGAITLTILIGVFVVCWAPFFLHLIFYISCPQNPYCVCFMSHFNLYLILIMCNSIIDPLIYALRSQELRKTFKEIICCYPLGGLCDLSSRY
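System: U2OS cells stably expressing human melanocortin 4 receptor (MC4R). Reagent: Melanotan II challenge after compound preincubation. Doses: 6.5 µM. Times: 30-min compound, 1-h challenge, 1-h detection, room temperature. Measured by: TR-FRET with Eu-cAMP and labeled anti-cAMP, 671 nm. Replicates: singlicate.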
Bfl-1 A1 inh: caspase 3/7 activation in MEF A1-2A-BIM cells, primary screen, A1 inhibitor project, cell-based, luminescence, HTS; Caspase-Glo 3/7 luminescence, 3 h; percent of clofoctol response, vehicle zero; actives 0.066% (n = 330,000); caspase activation, % (test concentration not listed); AID 2462, 2010;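 active = over half of replicate activation scores above 10%, or exactly half above 10 with the replicate mean above 10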
UPR XBP1 act: activators of adaptive XBP1 UPR arm, primary screen, cell-based, CHO-XBP1 luciferase reporter, luminescence, uHTS; activation, % at 20 µM; AID 463104, 2010; actives 0.33% (n = 330,000); IRE1-XBP1 UPR activation; percent of tunicamycin response, DMSO as zero;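 active = versus positive control, 20 µM dose yields 30% or more activation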
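Assay system: CHO-XBP1 luciferase reporter cells; Schedule: 6 h treatment, 37 °C; Detection: glow luminescence from Steady-Glo reagent; Benchmarks: high control tunicamycin 10 µg/mL final, low control DMSO vehicle only.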
CHOP UPR activ: activators of apoptotic CHOP UPR arm, primary screen, cell-based, CHO-CHOP luciferase reporter, luminescence, uHTS. UPR activation; percent of tunicamycin response over DMSO baseline. activation, % at 10 µM. actives 0.34% (n = 330,000). AID 449763, 2010;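 active = at 10 µM dose, activation of 40% or more, normalized to positive control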
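Material: CHO-CHOP cells, stable luciferase reporter of PERK-eIF2a-CHOP signalling; quantity: 500 reporter cells seeded per well; buffer or medium: F12 medium containing 10% fetal bovine serum; compound: one dose, 10 µM in 0.5% DMSO; incubation: 6 h compound treatment, 37 °C; measured by: Steady-Glo luciferase luminescence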
MC4R barr agon: MC4R agonists recruiting beta-arrestin, primary screen, cell-based, luminescence, agonist arm of biased-ligand search; Melanocortin receptor 4 (Homo sapiens), P32245; U2OS MC4R beta-arrestin complementation; percent of melanotan II response, DMSO zero; activation, % at 8.9 µM; actives 0.98% (n = 360,000); AID 540308, 2011;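 active = activation above a per-plate cutoff, the mean activation of sample wells on that plate plus 3 SD, cut at about 8% in these data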
Each line names hits and unclear results; the compound was inactive in the other large screens.

C=CCNC(=S)N/N=C/c1ccccc1OCCOc1ccccc1	MC4R barr agon 8.9
Cc1cc(C)n(-c2nc(Nc3ccccc3)nc(-n3nc(C)cc3C)n2)n1	none
Cc1cccc(-c2cc(C(=O)Nc3ccncc3)c3ccccc3n2)c1	MC4R barr agon 12.4 (no result: Bfl-1 A1 inh)
O=C(CSc1cccc2cccnc12)N/N=C/c1cccc(O)c1	none
C=CCOc1ccccc1CN(C(=O)CCl)c1ccc2c(c1)OCO2	MC4R barr agon 15
COc1ccc(CN2C(=O)C(CC(=O)NCC3CCCCC3)CC(C(=O)N3CCOCC3)=C2C)cc1 (centres undefined)	none (no result: Bfl-1 A1 inh, UPR XBP1 act, CHOP UPR activ)
CN(C)CCC(=O)c1ccc2c(c1)OCO2	MC4R antag cAMP 33
COc1cccc(NC(=O)c2cc(-c3cccnc3)nc3c(Cl)cccc23)c1	MC4R barr agon 11.8
O=C(COc1ccccc1Br)Nc1ccccc1C(F)(F)F	MC4R barr agon 9.4
CC1(C(=O)NS(=O)(=O)c2cccc(Cl)c2)CCN1C(=O)c1ccccc1CCc1ccccc1 (centres undefined)	none (no result: Bfl-1 A1 inh, UPR XBP1 act, CHOP UPR activ)
Cc1ccc(Nc2nc3c(c(=O)[nH]c(=O)n3C)n2Cc2ccc(F)cc2)cc1	MC4R barr agon 8.9
CC(C)(C)OC(=O)NCc1ccc(CNC(=O)c2[nH]cnc2C(=O)Nc2ccccc2F)cc1	MC4R barr agon 9.3 (no result: Bfl-1 A1 inh, UPR XBP1 act, CHOP UPR activ)
CCCCC1CCC(C(=O)N(CCC(C)C)c2c(N)n(CCCC)c(=O)[nH]c2=O)CC1 (centres undefined)	none (no result: Bfl-1 A1 inh, UPR XBP1 act, CHOP UPR activ)
COc1ccc(-n2nnnc2/C=C\Nc2ccccc2C(=O)c2ccccc2)cc1	none
O=C(Nc1cc(Cl)cc(Cl)c1)c1ccc(Cn2c(=O)[nH]c3ccsc3c2=O)cc1	MC4R barr agon 20.4
Cc1cc(NC(=O)COC(=O)c2cccc(OCc3ccccc3)c2)no1	MC4R barr agon 8.5
CCCCC(CC)CO (centres undefined)	none (no result: Bfl-1 A1 inh)
Cc1cc(NC(=O)COC(=O)c2ccc(C)c(C)c2)no1	none
CN(C)c1ccc(CC(=O)N2CCCCC2c2cc(C(=O)Nc3ccccc3)no2)cc1 (centres undefined)	none (no result: Bfl-1 A1 inh, UPR XBP1 act, CHOP UPR activ)
COc1ccc(Nc2nc(N)nc(CCl)n2)cc1	MC4R barr agon 17.6
Cn1cnc([N+](=O)[O-])c1S(=O)(=O)c1cccc(Cl)c1	Bfl-1 A1 inh 7.8
Cc1ccc(C(=O)NCC(=O)OCc2c(F)cccc2Cl)cc1	none
CN(C)c1ccc(/C=N/NC(=O)c2nnn(-c3nonc3N)c2CN(C)c2ccccc2)cc1	MC4R barr agon 8.5
CCCCN(C=O)c1c(CC)nc2c(OCCOc3ccccc3)cccn12	none (no result: Bfl-1 A1 inh, UPR XBP1 act, CHOP UPR activ)
O=C(c1ccoc1)N1CCN(c2cc(-c3ccncc3)nc3cc(-c4cccc(Cl)c4)nn23)CC1	MC4R barr agon 8.8 (no result: Bfl-1 A1 inh, UPR XBP1 act, CHOP UPR activ)
CC1CCC2(CC1)OCC1(CCC3(COC4(CCC(C)CC4)OC3)C1=O)CO2 (centres undefined)	MC4R barr agon 9.2
Cc1ccc(-c2nc3ccccc3s2)cc1NC(=O)c1ccc2c(c1)OCO2	MC4R antag cAMP 38
COc1ccc(S(=O)(=O)N2CCCCC2c2cc(C(=O)Nc3ccc4c(c3)OCO4)no2)cc1 (centres undefined)	none (no result: Bfl-1 A1 inh, UPR XBP1 act, CHOP UPR activ)
O=C(N/N=C/c1ccccn1)c1cccc([N+](=O)[O-])c1	none
CCc1nc(NCCC(C)C)c2nnn(Cc3ccccc3)c2n1	MC4R barr agon 8.9
O=C(CSC1=NCCS1)Nc1ccc(F)cc1	none
O=C(Nc1ccncc1)c1cc(-c2ccccc2)nc2ccccc12	MC4R barr agon 9.3 (no result: Bfl-1 A1 inh, UPR XBP1 act, CHOP UPR activ)
Cc1cccc(-n2c(CCc3ccccc3)nnc2SCC(=O)c2ccccc2)c1	MC4R barr agon 8.3
O=C1N/C(=C/c2ccc(N3CCCC3)cc2)C(=O)N1c1ccccc1	MC4R barr agon 8.5
O=C(CN(Cc1ccc(Br)cc1)S(=O)(=O)c1ccccc1)NCc1cccnc1	none
Cc1cccc(NC(=O)Cn2nnc(C(=O)NCc3cccs3)c2N)c1C	MC4R barr agon 9.0
CSc1nc2ncncc2[nH]1	none (no result: Bfl-1 A1 inh, UPR XBP1 act, CHOP UPR activ)
